We go through 25 molecules from ChEMBL document CHEMBL1138002, “Synthesis and biological evaluation of thiazolidine-2,4-dione and 2,4-thione derivatives as inhibitors of translation initiation” (2004).

Assay type in all cases: functional
The subject of assay [1] is A549. The experiment in a line: Inhibition of human lung cancer cell line (A549) growth by 50% in sulforhodamine-B assay. The essentials: (§1)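 Human A549 lung cancer cells; growth inhibition read by sulforhodamine B assay, staining cellular protein content. GI50 taken as concentration needed to inhibit 50% of cell proliferation. DMSO negative control, troglitazone (TRO) positive control; mean ± SD from three determinations.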

The nature of assay [2]: Ratio of intensity of phosphorylation of phosphorylated eIF2a to the intensity of the total eIF2a was determined. The method in brief: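 Cells exposed to drug at 5 µM; extracts analysed by Western blot with phospho-Ser51-specific rabbit anti-eIF2a and mouse monoclonal total eIF2a antibodies, quantified by infrared imaging. Phospho/total eIF2a intensity ratio normalized to DMSO; TRO positive, DMSO negative control; mean ± SD of three determinations.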

In assay [3] the test system is A549. Put plainly: Inhibition of human lung cancer cell line (A549) by 50% in sulforhodamine B assay. The method in brief: as §1

The molecule `O=C1NC(=S)S/C1=C\c1cc(Cl)ccc1OCc1ccccc1` had a GI50 in the assay on A549 [1] of 5 µM. The Ratio in assay [2] stood at 1.76.
For `O=C1NC(=O)/C(=C/c2cc([N+](=O)[O-])ccc2OCc2ccccc2)S1`, in that order: 14 µM and 0.89.
In the assay with A549 [1], `Cc1ccc(OCc2ccccc2)c(/C=C2\SC(=O)NC2=O)c1` showed a GI50 of 8 µM. For the same molecule, the Ratio in assay [2] turned out to be 1.94.
Take `O=C1NC(=O)/C(=C/c2cc(Br)ccc2OCc2ccccc2)S1`: the GI50 in the assay with A549 [1] came to 5 µM. In assay [2], the Ratio is 4.05.
Take `O=C1NC(=S)S/C1=C\c1cc(F)ccc1OCc1ccccc1`: halving of growth with A549 [1] (GI50) required 9 µM. In addition, in assay [2], the Ratio came out at 5.02.
Consider `O=C1NC(=S)S/C1=C\c1cc(-c2ccccc2)ccc1OCc1ccccc1`, for which growth with A549 [1] was halved (GI50) at 4 µM. In addition, in assay [2], the Ratio was 2.35.
Turning to `COc1ccc(OCc2ccccc2)c(/C=C2\SC(=O)NC2=O)c1`, the GI50 in the assay on A549 [1] is 14 µM. In addition, the Ratio in assay [2] is 0.98.
In turn, `CC(C)(C)c1ccc(OCc2ccccc2)c(/C=C2\SC(=O)NC2=O)c1` yielded a GI50 with A549 [1] of 2 µM. For the same molecule, the Ratio in assay [2] is 6.98.
For the molecule `CC(C)(C)c1ccc(OCc2ccccc2)c(/C=C2\SC(=S)NC2=O)c1`, in the assay with A549 [1], the GI50 turned out to be 7 µM. Moreover, in assay [2], the Ratio is 1.97.
`O=C1NC(=S)SC1Cc1cc(Cl)ccc1OCc1ccccc1` (stereo not given) returned a GI50 with A549 [1] of 29 µM. The Ratio in assay [2] is 1.25.
For `COc1ccc(OCc2ccccc2)c(/C=C2\SC(=S)NC2=O)c1`, in that order: 7 µM and 0.94.
In the assay on A549 [3], `CC(C)(C)c1ccc(OCc2ccccc2)c(CC2SC(=O)NC2=O)c1` (stereo not given) returned a GI50 of 12 µM. Further, in assay [2], the Ratio came to 0.79.
In turn, `CC(C)(C)c1ccc(-c2ccc(OCc3ccccc3)c(/C=C3\SC(=O)NC3=O)c2)cc1` yielded a GI50 in the assay with A549 [1] of 2 µM. For the same molecule, the Ratio in assay [2] was 1.16.
`Cc1ccc(OCc2ccccc2)c(/C=C2\SC(=S)NC2=O)c1` displayed a GI50 with A549 [1] of 6 µM. The Ratio in assay [2] worked out at 4.15.
Molecule `O=C1NC(=S)S/C1=C\c1cc(Br)ccc1OCc1ccccc1` registered a GI50 in the assay on A549 [1] of 7 µM. In addition, the Ratio in assay [2] was 1.4.
In the same order, the values of `O=C1NC(=O)/C(=C/c2ccccc2OCc2ccccc2)S1` are 35 µM and 0.92.
In the same order, the values of `O=C1NC(=S)S/C1=C\c1cc(N2CCOCC2)ccc1OCc1ccccc1` are 5 µM and 0.92.
The molecule `O=C1NC(=S)S/C1=C\c1cc(N2CCCCC2)ccc1OCc1ccccc1` returned a GI50 in the assay on A549 [1] of 3 µM. The Ratio in assay [2] was 0.75.
For `O=C1NC(=O)/C(=C/c2cc(F)ccc2OCc2ccccc2)S1`, in that order: 4 µM and 0.72.
Regarding `O=C1NC(=S)S/C1=C\c1ccccc1OCc1ccccc1`, in the assay on A549 [1], halving of growth (GI50) required 13 µM. Besides, in assay [2], the Ratio amounted to 1.17.
In the assay on A549 [1], `O=C1NC(=O)/C(=C/c2cc(Cl)ccc2OCc2ccccc2)S1` displayed a 50% growth inhibitory concentration (GI50) of 5 µM. Also, the Ratio in assay [2] came out at 4.52.
On to `O=C1NC(=O)/C(=C/c2cc(-c3ccccc3)ccc2OCc2ccccc2)S1`, for which the GI50 with A549 [1] was determined as 2 µM. Also, the Ratio in assay [2] was determined as 0.76.
The molecule `O=C1NC(=S)S/C1=C\c1cc([N+](=O)[O-])ccc1OCc1ccccc1` showed a GI50 in the assay with A549 [1] of 5 µM. Further, the Ratio in assay [2] worked out at 3.49.
Consider `Cc1c(C)c2c(c(C)c1O)CCC(C)(COc1ccc(CC3SC(=O)NC3=O)cc1)O2` (stereo not given) [TROGLITAZONE], for which it took 15 µM to inhibit growth in the assay on A549 [3] by half (GI50). Besides, the Ratio in assay [2] was determined as 2.12.
The molecule `CC(C)(C)c1ccc(-c2ccc(OCc3ccccc3)c(/C=C3\SC(=S)NC3=O)c2)cc1` returned a GI50 in the assay on A549 [1] of 2 µM. In assay [2], the Ratio stood at 1.37.
